pIC50: −log10 of the molar value.
Key:
[1] = system: Human immunodeficiency virus; test: Antiviral activity against VSV envelope pseudotyped HIV infected in MT2 cells assessed as luminescence measured after 48 hrs by viral entry evaluation assay; format: functional, organism-based; conditions: Human immunodeficiency virus 1, MT2, 48 h
Outline: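 VSV-G pseudotyped HIV came from 293T cotransfection (calcium phosphate) of envelope-deleted pNL4.3-Luc-RE plus pcDNA3-VSV. MT-2 cells were infected at 100 000 RLUs or 20 ng p24 per well, with base-2 dilutions up to 100 μM, for 48 h at 37 °C, 5% CO2. NL4.3-Ren infections ran in parallel, with an enfuvirtide reference. Luciferase RLUs were read and IC50 obtained by nonlinear regression.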

[2] = Selectivity index, ratio of CC50 for human MT2 cells to IC50 for antiviral activity against HIV1 pNL4.3-Luc infected in MT2 cells by transfection assay; format: toxicity, cell-based; conditions: read-out: Selectivity Index
[3] = Selectivity index, ratio of CC50 for human MT2 cells to IC50 for antiviral activity against VSV envelope pseudotyped HIV infected in MT2 cells by viral entry evaluation assay; format: toxicity, cell-based; conditions: read-out: Selectivity Index
[4] = Antiviral activity against HIV1 pNL4.3-Luc infected in MT2 cells assessed as luciferase activity measured after 48 hrs by transfection assay; format: functional, cell-based; conditions: Human immunodeficiency virus 1, MT2, 48 h
Outline: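 MT-2 cells were electroporated at 260 V, maximum resistance, with an HIV-1 whole-genome luciferase plasmid (pNL4.3-Luc). They were then treated with base-2 serial dilutions from 0.7 to 100 μM in complete RPMI at 37 °C for 48 h. PMA served as the transactivation reference. Cells were lysed and luciferase RLUs read. IC50 came from nonlinear dose–response regression.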

[5] = Selectivity index, ratio of CC50 for human MT2 cells to IC50 for Anti-HIV activity against HIV; format: toxicity; conditions: read-out: Selectivity Index
Outline: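 SI = CC50/IC50. […] CC50 came from mock-infected MT-2 cells under the same conditions, read by CellTiter Glo. Both are means of at least three independent experiments, fitted by nonlinear regression.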

Compound | pIC50 [1] | selectivity ratio [2] | selectivity ratio [3] | pIC50 [4] | selectivity ratio [5]
CC(=O)O[C@H]1C=C([C@H](C)[C@H]2CC(C)=C(C)C(=O)O2)[C@@]2(C)CC[C@H]3[C@@H](C[C@@H](O)[C@]45C=C[C@H](OO4)C(=O)[C@]35C)[C@@]12O | 5.49 | 1.02 | 1.64 | 5.71 | –
CC(=O)O[C@H]1C=C([C@H](C)[C@H]2CC(C)=C(C)C(=O)O2)[C@@]2(C)CC[C@H]3[C@@H](C[C@H]4O[C@]45CC=CC(=O)[C@]35C)[C@@]12O | – | – | 2.66 | – | 10.6
C=C1C(=O)O[C@@H]([C@@H](C)[C@]2(O)C[C@H](OC(C)=O)[C@]3(O)[C@@H]4C[C@H]5O[C@]56CC=CC(=O)[C@]6(C)[C@H]4CC[C@@]32C)C[C@@]1(C)O | – | – | – | – | > 8
C=C1C(=O)O[C@@H]([C@@H](C)[C@]2(O)C[C@H](OC(C)=O)[C@]3(O)[C@@H]4C[C@H]5O[C@]56CC=CC(=O)[C@]6(C)[C@H]4CC[C@@]32C)C[C@]1(C)O | – | – | – | – | > 5.3
C[C@H](Cn1cnc2c(N)ncnc21)OCP(=O)(O)O [TENOFOVIR ANHYDROUS] | – | – | – | – | 333
enfuvirtide | < 6.00 | – | 66.7 | 8.00 | –
